Assay results collected from several papers.
Each line is one published result; the experiments were not run side by side.
DRD2: D(2) dopamine receptor (DRD2, Homo sapiens, UniProt P14416)
EGFR: Epidermal growth factor receptor (EGFR, Homo sapiens, UniProt P00533)
MTOR: Serine/threonine-protein kinase mTOR (MTOR, Homo sapiens, UniProt P42345)

Cc1cc(O)cc(C)c1C[C@H](N)C(=O)N[C@H](C)C(=O)NCC(=O)N[C@@H](Cc1ccc(Cl)cc1)C(=O)N(C)CCC[C@@]1(c2ccc(F)cc2)OCc2cc(C#N)ccc21
Ki (DRD2; ligand displacement; radioligand): 2200 nM

Cl.Cl.N.N.N.N.N.N.N.N.[N-3].[Ru+4].[Ru+4]
IC50 (Calcium uniporter protein, mitochondrial (MCU, Homo sapiens, UniProt Q8NE86); transporter uptake; inhibitor): 2.2 nM

CC(C)[C@@H]1NC(=O)[C@H](CCCNC(=N)N)NC(=O)[C@H](Cc2ccc(O)cc2)NC(=O)[C@H](C(C)C)NC(=O)[C@H](C(C)C)NC(=O)[C@H](CCCNC(=N)N)NC(=O)[C@H](CC(=O)O)NC(=O)[C@H](CC(=O)O)NC(=O)CCNC(=O)[C@H](Cc2ccc(O)cc2)NC(=O)[C@H](Cc2ccc(O)cc2)NC(=O)[C@H](Cc2ccccc2)NC(=O)[C@@H](Cc2ccc(O)cc2)NC(=O)CSC[C@@H](C(=O)NCC(N)=O)NC(=O)CCNC1=O
Kd (EGFR; binding; SPR): 632 nM

CC[C@H](C)[C@H](NC(=O)[C@@H](N)CCCNC(=N)N)C(=O)N[C@H](C(=O)N1CCC[C@H]1C(=O)N[C@@H](C)C(N)=O)C(C)C
Kd (Sequestosome-1 (SQSTM1, Homo sapiens, UniProt Q13501); binding; MST; pH 7): 800 nM

CC(C)[C@@H]1NC(=O)CCNC(=O)CCNC(=O)[C@H](Cc2ccc(O)cc2)NC(=O)[C@H](Cc2ccc(O)cc2)NC(=O)[C@H](Cc2ccccc2)NC(=O)[C@@H](Cc2ccc(O)cc2)NC(=O)CSC[C@@H](C(=O)NCC(N)=O)NC(=O)CCNC(=O)[C@H](CCCNC(=N)N)NC(=O)[C@H](CCCNC(=N)N)NC(=O)[C@H](Cc2ccc(O)cc2)NC(=O)[C@H](C(C)C)NC(=O)[C@H](C(C)C)NC(=O)[C@H](CC(N)=O)NC1=O
Kd (EGFR; binding; SPR): 1690 nM

Nc1ncc(-c2nc(N3CCOCC3)nc(N3CCOCC3)n2)c(C(F)F)n1
Kd (MTOR; binding; competition with immobilised ligand): 21.5 nM

CC(C)C[C@H](NC(=O)[C@H](Cc1ccccc1)NC(=O)[C@H](Cc1ccc(O)cc1)NC(=O)CNC(=O)[C@H](CCCCN)NC(=O)[C@H](CO)NC(=O)[C@H](CCC(N)=O)NC(=O)CNC(=O)[C@@H](NC(=O)[C@H](CO)NC(=O)[C@@H]1CCCN1C(=O)[C@H](CO)NC(=O)[C@H](CCC(N)=O)NC(=O)[C@H](Cc1ccc(O)cc1)NC(=O)[C@H](CCC(=O)O)NC(=O)[C@H](C)NC(=O)[C@H](CCCCN)NC(=O)[C@@H](N)Cc1ccccc1)C(C)C)C(=O)N[C@@H](Cc1ccccc1)C(=O)N[C@@H](CCCNC(=N)N)C(=O)N1CCC[C@H]1C(=O)N[C@@H](CCCNC(=N)N)C(=O)N[C@@H](CC(N)=O)C(N)=O
EC50 (Neuromedin-U receptor 2 (Mus musculus, UniProt Q8BZ39); inositol phosphate; agonist): 0.794 nM

COCCCN1CCN(c2ccccc2OC)CC1
Ki (DRD2; ligand displacement; radioligand): 180 nM

CC/C=C\C/C=C\C/C=C\CCCCCCCC(=O)O
Ki (Liver carboxylesterase (Sus scrofa, UniProt Q29550); enzyme activity; inhibitor; HPLC): 620 nM

OC(c1ccc(F)cc1)C(F)(F)CCN1CCC(O)(c2ccc(Cl)cc2)CC1 (racemic)
Ki (DRD2; cell-free assay; radioligand): 1960 nM

CSCC[C@H](NC(=O)[C@H](CC(C)C)NC(=O)[C@H](Cc1cnc[nH]1)NC(=O)CNC(=O)[C@@H](NC(=O)[C@H](C)NC(=O)[C@H](Cc1c[nH]c2ccccc12)NC(=O)[C@H](CCC(N)=O)NC(=O)[C@H](CC(N)=O)NC(=O)CNC(=O)[C@H](CC(C)C)NC(=O)[C@H](CCCN=C(N)N)NC(=O)[C@H](CCC(N)=O)NC(=O)[C@@H]1CCC(=O)N1)C(C)C)C(N)=O
EC50 (Bombesin receptor subtype-3 (Brs3, Rattus norvegicus, UniProt Q8K418); calcium signal; agonist; fluorescence): > 10000 nM

C=C1C[C@H]2C[C@@H](c3ccc(Br)cc3)OCC[C@@H](O)CC(=O)O[C@@H]([C@@H](C)O)C[C@@H]3C/C(=C\C(=O)OC)[C@H](OC(=O)CCCCCCC)[C@@](O)(O3)C(C)(C)/C=C/[C@@H](C1)O2
Ki (Protein kinase C delta type (PRKCD, Homo sapiens, UniProt Q05655); ligand displacement; radioligand): 2.2 nM

O=c1c(O)c(-c2ccc(O)c(O)c2)oc2cc(O)ccc12
Kd (MTOR; cell-free assay; competition with immobilised ligand): 11000 nM

CCCC[C@@H](NC(=O)[C@@H](N)Cc1c(C)cc(O)cc1C)C(=O)NCC(=O)N[C@@H](Cc1ccc(F)cc1)C(=O)N(C)CCC[C@@]1(c2ccc(F)cc2)OCc2cc(C#N)ccc21
Ki (DRD2; ligand displacement; radioligand): 2700 nM
